Data set [1] in a line: Therapeutic index, IC50 for human H9 cells to EC50 for HIV1 3B. In kind it is cell-based. The note with it: read-out: Ratio IC50/EC50.
Data set [2] concerns H9. Nature of the data set: Cytotoxicity against human H9 cells after 3 days. In kind it is cell-based. As to conditions: H9, 72 h. The essentials: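 Uninfected H9 lymphocytes cultured with an equal volume of compound dilution for 3 days at 37°. Cell density then counted; IC50 = concentration inhibiting lymphocyte growth by 50%.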
Data set [3] has as its system Human immunodeficiency virus 1. Put plainly: Antiviral activity against HIV1 3B in human H9 cells assessed as inhibition of viral replication after 3 days by p24 antigen capture assay. In kind it is functional, organism-based. As to conditions: Human immunodeficiency virus 1, 3B, H9, 72 h. The essentials:
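H9 lymphocytes (1 × 10^7 cells/ml) exposed to HIV-1 IIIB for 1 h at 37°, washed free of unadsorbed virus, resuspended at […] and mixed with an equal volume of compound dilution; 3 days at 37°. Infection read by p24 antigen capture, at four concentrations relative to infected untreated cultures; EC50 = concentration inhibiting replication by 50%.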

Data set [4] concerns the target Protein kinase C beta type (Homo sapiens, UniProt P05771). Nature of the data set: Inhibition of PKC beta2. The essentials: (§1)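 Purified PKC isoenzyme (20 ng) starts the reaction. Mix: phosphatidylserine 40 µg/ml/diacylglycerol 1.76 µg/ml vesicles, 20 mM HEPES pH 7.5, 10 mM MgCl2, 200 µg/ml histone substrate, 100 µM CaCl2, 47.5 µM EGTA, 20 µM [32P]ATP; compounds in DMSO. 10 min at 30°, stopped with cold TCA plus BSA, precipitate filtered and scintillation-counted.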

In data set [5] the target is T1, Protein kinase C epsilon type (Homo sapiens, UniProt Q02156).
T1 sequence (Q02156 whole entry): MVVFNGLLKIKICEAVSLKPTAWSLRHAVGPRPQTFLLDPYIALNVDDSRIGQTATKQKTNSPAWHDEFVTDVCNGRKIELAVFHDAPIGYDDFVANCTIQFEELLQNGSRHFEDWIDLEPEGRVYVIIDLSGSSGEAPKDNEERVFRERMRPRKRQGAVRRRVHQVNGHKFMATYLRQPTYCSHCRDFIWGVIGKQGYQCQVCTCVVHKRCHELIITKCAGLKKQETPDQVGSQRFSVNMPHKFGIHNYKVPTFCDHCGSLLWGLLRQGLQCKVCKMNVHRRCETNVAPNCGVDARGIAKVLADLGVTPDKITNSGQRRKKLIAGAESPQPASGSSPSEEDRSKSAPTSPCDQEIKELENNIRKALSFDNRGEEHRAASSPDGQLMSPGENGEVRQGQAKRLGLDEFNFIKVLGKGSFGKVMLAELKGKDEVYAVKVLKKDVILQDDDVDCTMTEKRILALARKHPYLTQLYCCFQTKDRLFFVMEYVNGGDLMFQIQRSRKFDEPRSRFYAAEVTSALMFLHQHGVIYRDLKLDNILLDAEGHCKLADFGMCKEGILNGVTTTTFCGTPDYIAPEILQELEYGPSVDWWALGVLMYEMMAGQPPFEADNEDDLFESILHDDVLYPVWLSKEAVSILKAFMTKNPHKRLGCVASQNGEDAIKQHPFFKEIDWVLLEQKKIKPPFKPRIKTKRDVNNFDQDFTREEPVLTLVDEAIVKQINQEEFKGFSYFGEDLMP
Nature of the data set: Inhibition of PKC epsilon. The essentials: as §1

The target in data set [6] is Protein kinase C delta type (Homo sapiens, UniProt Q05655). Nature of the data set: Inhibition of PKC delta. A digest of the protocol: as §1
The target in data set [7] is Protein kinase C gamma type (Homo sapiens, UniProt P05129). Put plainly: Inhibition of PKC gamma. A digest of the protocol:
as §1

Protein kinase C beta type, sequence (P05771 whole entry): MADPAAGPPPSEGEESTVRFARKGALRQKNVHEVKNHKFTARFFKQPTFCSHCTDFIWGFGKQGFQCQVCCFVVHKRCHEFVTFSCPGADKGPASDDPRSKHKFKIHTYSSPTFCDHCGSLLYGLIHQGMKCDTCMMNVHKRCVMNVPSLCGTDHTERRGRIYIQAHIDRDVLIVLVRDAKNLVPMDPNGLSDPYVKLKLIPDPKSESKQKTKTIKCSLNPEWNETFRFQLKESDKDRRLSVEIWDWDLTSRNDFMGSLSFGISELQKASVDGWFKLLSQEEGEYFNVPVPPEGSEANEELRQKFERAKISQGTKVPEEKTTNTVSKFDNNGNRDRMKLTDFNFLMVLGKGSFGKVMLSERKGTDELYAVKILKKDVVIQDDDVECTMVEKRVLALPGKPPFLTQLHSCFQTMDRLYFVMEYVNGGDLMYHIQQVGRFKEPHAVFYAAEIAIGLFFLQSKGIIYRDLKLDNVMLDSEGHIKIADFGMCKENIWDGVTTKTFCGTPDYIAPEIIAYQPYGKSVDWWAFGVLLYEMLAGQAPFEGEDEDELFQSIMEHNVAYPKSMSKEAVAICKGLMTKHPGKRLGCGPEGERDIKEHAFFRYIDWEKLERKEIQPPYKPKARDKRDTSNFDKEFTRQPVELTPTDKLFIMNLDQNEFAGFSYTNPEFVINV
Protein kinase C delta type, sequence (Q05655 whole entry): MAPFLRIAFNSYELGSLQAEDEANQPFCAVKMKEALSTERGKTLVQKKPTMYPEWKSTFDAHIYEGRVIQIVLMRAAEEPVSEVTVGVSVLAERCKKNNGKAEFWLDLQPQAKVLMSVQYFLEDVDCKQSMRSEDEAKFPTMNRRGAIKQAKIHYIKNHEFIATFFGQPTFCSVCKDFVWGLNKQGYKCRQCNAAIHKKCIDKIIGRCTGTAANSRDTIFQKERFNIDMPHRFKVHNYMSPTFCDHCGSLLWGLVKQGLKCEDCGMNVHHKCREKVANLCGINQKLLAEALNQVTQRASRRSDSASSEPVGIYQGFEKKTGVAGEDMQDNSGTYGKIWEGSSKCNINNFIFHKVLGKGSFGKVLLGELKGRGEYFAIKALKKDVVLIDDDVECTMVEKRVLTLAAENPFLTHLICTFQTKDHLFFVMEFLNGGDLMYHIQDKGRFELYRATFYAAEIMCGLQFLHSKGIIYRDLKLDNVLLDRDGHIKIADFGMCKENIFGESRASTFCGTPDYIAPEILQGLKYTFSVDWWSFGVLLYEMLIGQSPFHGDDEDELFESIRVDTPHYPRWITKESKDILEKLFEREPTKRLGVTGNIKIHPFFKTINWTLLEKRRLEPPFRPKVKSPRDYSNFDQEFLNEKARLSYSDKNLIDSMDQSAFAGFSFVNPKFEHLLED

In general, IC50 refers to the concentration needed to halve the response being measured. The low end stands for greater potency, the high end for weaker potency. One may read the EC50 as the concentration giving half of the maximal effect. Regarding `C=C(C)[C@@H]1CC[C@]2(C(=O)O)CC[C@]3(C)[C@H](CC[C@@H]4[C@@]5(C)CC[C@H](OC(C)=O)C(C)(C)[C@@H]5CC[C@]43C)[C@@H]12`, in data set [1], the selectivity ratio was 0.8. In addition, the figures for the IC50 in data set [2], in data set [4] and in data set [5] were 20 µM, over 150 µM and over 150 µM, respectively. In data set [3], the EC50 was 25 µM.
In the case of `C=C(C)[C@@H]1CC[C@]2(C(=O)O)CC[C@]3(C)[C@H](CC[C@@H]4[C@@]5(C)CC[C@H](OC(=O)CCC(=O)O)C(C)(C)[C@@H]5CC[C@]43C)[C@@H]12`, the selectivity ratio in data set [1] amounted to 4. In addition, the 50% inhibitory concentration (IC50) is 49 µM in data set [6], 16 µM in data set [2], over 150 µM in data set [4] and over 150 µM in data set [5]. The EC50 in data set [3] was determined as 4 µM.
With `C=C(C)[C@@H]1CC[C@]2(C(=O)O)CC[C@]3(C)[C@H](CC[C@@H]4[C@@]5(C)CC[C@H](OC(=O)/C=C/C)C(C)(C)[C@@H]5CC[C@]43C)[C@@H]12`, the selectivity ratio in data set [1] came to 2.5. In addition, the IC50 in data set [2] was 48 µM; in data set [4], over 150 µM; in data set [5], over 150 µM. Further, in data set [3], the EC50 amounted to 19 µM.
For the molecule `C=C(C)[C@@H]1CC[C@]2(C(=O)O)CC[C@]3(C)[C@H](CC[C@@H]4[C@@]5(C)CC[C@H](OS(=O)(=O)O)C(C)(C)[C@@H]5CC[C@]43C)[C@@H]12`, the IC50 in data set [7] is 37 µM; in data set [2], 35 µM; in data set [4], over 150 µM; in data set [5], over 150 µM. Besides, in data set [1], the selectivity ratio is 1.7. Further, the EC50 in data set [3] was 20 µM.
In the case of `C=C(C)[C@@H]1CC[C@]2(C(=O)OCC(=O)OC)CC[C@]3(C)[C@H](CC[C@@H]4[C@@]5(C)CC[C@H](O)C(C)(C)[C@@H]5CC[C@]43C)[C@@H]12`, the selectivity ratio in data set [1] stood at 1.5. For the same molecule, the IC50 in data set [2] is 26 µM; in data set [4], over 150 µM; in data set [5], over 150 µM. Besides, the EC50 in data set [3] stood at 17 µM.
`C=C(C)[C@@H]1CC[C@]2(C(=O)O)CC[C@]3(C)[C@H](CC[C@@H]4[C@@]5(C)CC[C@H](OC(=O)c6ccccc6)C(C)(C)[C@@H]5CC[C@]43C)[C@@H]12`: the IC50 is 74 µM in data set [7], 15 µM in data set [2], over 150 µM in data set [4] and over 150 µM in data set [5]. Also, the selectivity ratio in data set [1] stood at 1. For the same molecule, the EC50 in data set [3] came to 15 µM.
For `C=C(C)[C@@H]1CC[C@]2(C(=O)O)CC[C@]3(C)[C@H](CC[C@@H]4[C@@]5(C)CC[C@H](O)C(C)(C)[C@@H]5CC[C@]43C)[C@@H]12` [BETULINIC ACID], in data set [3], the concentration for a half-maximal effect (EC50) amounted to 1.4 µM. For the same molecule, the IC50 in data set [4] and in data set [5] was over 150 µM each time.
Turning to `C=C(C)[C@@H]1CC[C@]2(CO)CC[C@]3(C)[C@H](CC[C@@H]4[C@@]5(C)CC[C@H](O)C(C)(C)[C@@H]5CC[C@]43C)[C@@H]12` [BETULIN], the selectivity ratio in data set [1] stood at 1.9. Besides, the values for the IC50 in data set [2], in data set [4] and in data set [5] were 45 µM, over 150 µM and over 150 µM, respectively. Further, in data set [3], the 50% effective concentration (EC50) worked out at 23 µM.
With `CC(C)[C@@H]1CC[C@]2(C(=O)O)CC[C@]3(C)C(CCC4[C@@]5(C)CC[C@H](O)C(C)(C)C5CC[C@]43C)C12` (stereo partly drawn) [DIHYDROBETULINIC ACID], the selectivity ratio in data set [1] is 14. The IC50 is 46 µM in data set [6], over 150 µM in data set [4] and over 150 µM in data set [5]. The EC50 in data set [3] is 0.9 µM.
Take `CC(=O)[C@@H]1CC[C@]2(C(=O)O)CC[C@]3(C)[C@H](CC[C@@H]4[C@@]5(C)CC[C@H](O)C(C)(C)[C@@H]5CC[C@]43C)[C@@H]12` [PLATANIC ACID]: the selectivity ratio in data set [1] was determined as 13. Besides, the IC50 in data set [2] was 90 µM; in data set [4] it was over 150 µM; in data set [5], over 150 µM. The concentration for a half-maximal effect (EC50) in data set [3] is 6.5 µM.
Take `Cc1cn([C@H]2C[C@H](N=[N+]=[N-])[C@@H](CO)O2)c(=O)[nH]c1=O` [ZIDOVUDINE]: the IC50 in data set [4] and in data set [5] was over 150 µM each time.

For the origin of these results see ChEMBL document CHEMBL1149038 (J Nat Prod, 1994).
